Tested on: Mycobacterium tuberculosis
Test: Antitubercular activity against Mycobacterium tuberculosis H37Rv at 12.5 ug/mL after 5 to 8 days
Assay type: functional
Summary of the method: (§1)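 Inoculum diluted to reach growth index 999 in 5 days. Compound added from DMSO stock to 4 ml radiometric 7H12 (BACTEC-12B) broth; DMSO-only controls. Incubated at 37 °C, GI read daily until control reached 999. %inhibition = (1 − GI test/GI control) × 100.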

In order of rising inhibition at 12.5 µg/mL:
1. CSc1ccc(/C=N/NC(=O)Cc2cc(=O)oc3cc(C)c(C)cc23)cc1  6%
2. Cc1ccc(C)c2c(CC(=O)N/N=C/c3ccc(N(C)C)cc3)cc(=O)oc12  7%
3. Cc1cc2oc(=O)cc(CC(=O)N/N=C/c3ccccc3[N+](=O)[O-])c2cc1C  11%
4. Cc1cc2oc(=O)cc(CC(=O)N/N=C/c3ccccc3Cl)c2cc1C  17%
5. Cc1cc2oc(=O)cc(CC(=O)N/N=C/c3cccc([N+](=O)[O-])c3)c2cc1C  31%
6. Cc1cc2oc(=O)cc(CC(=O)N/N=C/c3ccc(Cl)cc3)c2cc1C  32%
7. Cc1ccc(C)c2c(CC(=O)N/N=C/c3cccc([N+](=O)[O-])c3)cc(=O)oc12  39%
8. Cc1ccc(C)c2c(CC(=O)N/N=C/c3ccccc3Cl)cc(=O)oc12  48%
9. COc1cc(/C=N/NC(=O)Cc2cc(=O)oc3c(C)ccc(C)c23)cc(OC)c1OC  52%
10. COc1ccccc1/C=N/NC(=O)Cc1cc(=O)oc2c(C)ccc(C)c12  54%
11. Cc1ccc(C)c2c(CC(=O)N/N=C/c3ccc(Cl)cc3)cc(=O)oc12  62%
12. Cc1ccc(C)c2c(CC(=O)N/N=C/c3ccccc3[N+](=O)[O-])cc(=O)oc12  65%
13. Cc1ccc(C)c2c(CC(=O)N/N=C/c3ccccc3)cc(=O)oc12  70%

Tested on: Mycobacterium tuberculosis
Test: Antitubercular activity against Mycobacterium tuberculosis H37Rv at 6.25 ug/mL after 5 to 8 days
Assay type: functional
Summary of the method: as §1

In order of falling inhibition at 6.25 µg/mL:
1. O=C(Cc1cc(=O)oc2cc(O)ccc12)N/N=C/c1cccc([N+](=O)[O-])c1  93%
2. Cc1ccc2oc(=O)cc(CC(=O)N/N=C/c3ccccc3O)c2c1  55%
3. Cc1ccc2oc(=O)cc(CC(=O)N/N=C/c3ccccc3Cl)c2c1  34%
4. COc1cc(/C=N/NC(=O)Cc2cc(=O)oc3ccc(C)cc23)cc(OC)c1OC  34%
5. Cc1ccc2oc(=O)cc(CC(=O)N/N=C/c3ccccc3)c2c1  34%
6. COc1ccc(/C=N/NC(=O)Cc2cc(=O)oc3ccc(C)cc23)cc1  33%
7. COc1ccc(/C=N/NC(=O)Cc2cc(=O)oc3ccc(C)cc23)cc1OC  29%
8. Cc1ccc2oc(=O)cc(CC(=O)N/N=C/c3ccc(F)cc3)c2c1  26%
9. Cc1ccc2oc(=O)cc(CC(=O)N/N=C/c3cccc(Cl)c3)c2c1  21%
10. Cc1ccc2oc(=O)cc(CC(=O)N/N=C/c3ccc(Cl)cc3)c2c1  19%
11. COc1cccc(/C=N/NC(=O)Cc2cc(=O)oc3ccc(C)cc23)c1  19%
12. Cc1ccc2oc(=O)cc(CC(=O)N/N=C/c3cccc([N+](=O)[O-])c3)c2c1  19%

From ChEMBL document CHEMBL1154457, “Synthesis, anti-tubercular activity and 3D-QSAR study of coumarin-4-acetic acid benzylidene hydrazides” (2008)
